Source: ChEMBL document CHEMBL3124896, “Optimization of the lactam side chain of 7-azaindenoisoquinoline topoisomerase I inhibitors and mechanism of action studies in cancer cells” (2014)
Blank lines part the entries; values can stand above or below the molecule they belong to. Calls of active or inactive are those of the source. The calls are words filed in the database; no cut-off is given here.

Legend:
[1] = test system: SN12C; experiment: Cytotoxicity against human SN12C cells by SRB assay; assay type: functional
[2] = test system: DU-145; experiment: Cytotoxicity against human DU145 cells by SRB assay; assay type: functional
[3] = test system: UACC-62; experiment: Cytotoxicity against human UACC62 cells by SRB assay; assay type: functional
[4] = test system: HOP-62; experiment: Cytotoxicity against human HOP62 cells by SRB assay; assay type: functional
[5] = target: T1, DNA topoisomerase 1 (Homo sapiens) (UniProt P11387); experiment: Inhibition of human recombinant topoisomerase 1 using radiolabeled DNA as substrate at 100 uM after 20 mins by SDS-PAGE
T1 sequence (whole entry): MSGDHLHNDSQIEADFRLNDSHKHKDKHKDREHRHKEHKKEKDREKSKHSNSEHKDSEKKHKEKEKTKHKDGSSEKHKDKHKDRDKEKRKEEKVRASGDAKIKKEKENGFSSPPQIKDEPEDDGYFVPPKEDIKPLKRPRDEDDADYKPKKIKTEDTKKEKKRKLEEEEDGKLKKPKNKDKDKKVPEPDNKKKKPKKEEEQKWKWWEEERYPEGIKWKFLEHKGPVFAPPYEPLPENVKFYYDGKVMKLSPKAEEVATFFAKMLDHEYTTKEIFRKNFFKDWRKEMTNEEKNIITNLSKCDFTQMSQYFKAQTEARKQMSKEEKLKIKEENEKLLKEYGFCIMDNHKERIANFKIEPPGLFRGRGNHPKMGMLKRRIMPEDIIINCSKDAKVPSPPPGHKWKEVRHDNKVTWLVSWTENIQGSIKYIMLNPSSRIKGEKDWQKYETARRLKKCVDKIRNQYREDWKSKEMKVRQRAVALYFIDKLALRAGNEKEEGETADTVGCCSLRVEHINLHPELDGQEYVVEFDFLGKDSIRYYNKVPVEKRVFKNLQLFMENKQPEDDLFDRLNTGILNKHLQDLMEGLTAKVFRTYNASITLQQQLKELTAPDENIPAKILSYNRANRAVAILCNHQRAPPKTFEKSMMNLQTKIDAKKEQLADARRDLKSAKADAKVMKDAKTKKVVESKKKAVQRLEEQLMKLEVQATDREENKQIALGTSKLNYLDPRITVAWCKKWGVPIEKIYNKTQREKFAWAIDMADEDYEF
In short: (§1)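 A 117 bp oligonucleotide was 3′-end-labelled with [α-32P]dGTP by Klenow fill-in. Reactions were stopped with 0.5% SDS and run on 20% denaturing polyacrylamide gels. Cleavage bands were scored visually on a semiquantitative scale.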

[6] = test system: HCT-116; experiment: Cytotoxicity against human HCT116 cells by SRB assay; assay type: functional
[7] = Resistance ratio of GI50 for human mitoxantrone-resistant H460 cells to GI50 for human H460 cells; assay type: functional
In short: (§2)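 Relative resistance = GI50 in the resistant subline divided by GI50 in the parental line. Both GI50s came from 72 h continuous-exposure MTS growth assays, each based on at least two independent determinations.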

[8] = target: T1, DNA topoisomerase 1 (Homo sapiens); experiment: Inhibition of human recombinant topoisomerase 1 in human HCT116 cells assessed as reversal of topoisomerase 1-DNA cleavage complex stabilization at 1 uM incubated for 1 hr followed by compound washout measured after 24 hrs by DNA immunoblotting analysis; assay type: cell-based; conditions: HCT-116
In short: (§3)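 10^6 HCT116 cells were treated with 1 μM for 1 h, and for reversal were held in drug-free medium for the set times. Cells were lysed with DNAzol and genomic DNA was isolated and sonicated. Serial dilutions were slot-blotted onto membranes and Top1–DNA complexes detected with the C21 anti-Top1 monoclonal antibody by immunoblotting (ICE method).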

[9] = target: T1, DNA topoisomerase 1 (Homo sapiens); experiment: Inhibition of human recombinant topoisomerase 1 in human HCT116 cells assessed as reversal of topoisomerase 1-DNA cleavage complex stabilization at 1 uM incubated for 1 hr followed by compound washout measured up to 6 hrs by DNA immunoblotting analysis; assay type: cell-based; conditions: HCT-116; in short: as §3
[10] = target: T1, DNA topoisomerase 1 (Homo sapiens); experiment: Inhibition of human recombinant topoisomerase 1 in human HCT116 cells assessed as stabilization of topoisomerase 1-DNA cleavage complex at 1 uM after 1 hr by DNA immunoblotting analysis; assay type: cell-based; conditions: HCT-116; in short: as §3
[11] = Cytotoxicity against human mitoxantrone-resistant H460 cells after 72 hrs by MTT assay; assay type: functional; conditions: NCI-H460, 72 h
In short: (§4)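 Cells were seeded 24 h before dosing and exposed continuously for 72 h. Growth was read by colorimetric MTS assay and expressed relative to vehicle-treated controls set at 100. GI50 is the level giving 50% growth inhibition, from at least two independent determinations. HCT116 and siTop1 cells were kept in RPMI 1640/10% FBS with 100 μg/mL hygromycin; RC0.1 in RPMI 1640/10% FBS.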

[12] = Cytotoxicity against human H460 cells after 72 hrs by MTT assay; assay type: functional; conditions: NCI-H460, 72 h; in short: as §4
[13] = Cytotoxicity against human KB 3.1 cells after 72 hrs by MTT assay; assay type: functional; conditions: KB 3-1, 72 h; in short: as §4
[14] = Cytotoxicity against vinblastine-resistant human KBV1 cells after 72 hrs by MTT assay; assay type: functional; conditions: KB-V1, 72 h; in short: as §4
[15] = test system: HCT-116; experiment: Cytotoxicity against human HCT116 cells transfected with Top1-siRNA after 72 hrs by MTT assay; assay type: functional; conditions: HCT-116, 72 h; in short: as §4
[16] = test system: MCF7; experiment: Cytotoxicity against human MCF7 cells by SRB assay; assay type: functional
[17] = Cytotoxicity against human RC0.1 cells after 72 hrs by MTT assay; assay type: functional; in short: as §4
[18] = test system: HCT-116; experiment: Cytotoxicity against human HCT116 cells after 72 hrs by MTT assay; assay type: functional; conditions: HCT-116, 72 h; in short: as §4
[19] = test system: DU-145; experiment: Cytotoxicity against human DU145 cells after 72 hrs by MTT assay; assay type: functional; conditions: DU-145, 72 h; in short: as §4
[20] = test system: HCT-116; experiment: Induction of DNA damage in human HCT116 cells assessed as induction of histone gamma-H2AX level at 1 uM after 1 hr by flow cytometry
[21] = target: T1, DNA topoisomerase 1 (Homo sapiens); experiment: Inhibition of human recombinant topoisomerase 1 in human HCT116 cells assessed as DNA-protein cross linking at 1 uM incubated for 1 hr followed by compound washout measured after 1 hr; assay type: cell-based; conditions: HCT-116
In short: (§5)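 In HCT116 cells, Top1 cleavage complexes were quantified as DNA–protein cross-links by alkaline elution, plotting the fraction of DNA retained on the filter against time. Persistence was read 1 h after drug removal. The negative control was untreated cells given 30 Gy irradiation to create strand breaks.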

[22] = target: T1, DNA topoisomerase 1 (Homo sapiens); experiment: Inhibition of human recombinant topoisomerase 1 using radiolabeled DNA as substrate at 0.1 to 100 uM after 20 mins by SDS-PAGE
In short: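 Baculovirus-purified human recombinant Top1 with ~2 nM of a 117 bp oligonucleotide, 3′-end-labeled with [α-32P]dGTP by Klenow fill-in. Drugs at 0.1, 1, 10, 100 μM; 25 °C, 20 min. Stopped with 0.5% SDS, run on 20% denaturing PAGE, phosphorimaged. Cleavage bands scored visually against camptothecin standard.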

[23] = test system: OVCAR-3; experiment: Cytotoxicity against human OVCAR3 cells by SRB assay; assay type: functional
[24] = target: T1, DNA topoisomerase 1 (Homo sapiens); experiment: Inhibition of human recombinant topoisomerase 1 in human HCT116 cells assessed as DNA-protein cross linking at 1 uM after 1 hr; assay type: cell-based; conditions: HCT-116; in short: as §5
[25] = test system: HCT-116; experiment: Resistance ratio of GI50 for human HCT116 cells transfected with Top1-siRNA to GI50 for human HCT116 cells; assay type: functional; in short: as §2
[26] = test system: HCT-116; experiment: Cell cycle arrest in human HCT116 cells assessed as accumulation at S phase at 1 uM incubated for 1 hr followed by compound washout measured after 3 hrs by propidium iodide staining-based FACS analysis; assay type: functional
In short: (§6)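 HCT116 cells exposed to 1 μM drug for 1 h, then kept in drug-free medium for the stated times. Fixed cells were stained with propidium iodide and analysed by flow cytometry for DNA content histograms. Phase distributions were computed from the histograms.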

[27] = test system: HCT-116; experiment: Cell cycle arrest in human HCT116 cells assessed as accumulation at G2 phase at 1 uM incubated for 1 hr followed by compound washout measured after 6 to 48 hrs by propidium iodide staining-based FACS analysis; assay type: functional; in short: as §6
[28] = Resistance ratio of GI50 for vinblastine-resistant human KBV1 cells to GI50 for human KB 3.1 cells; assay type: functional
[29] = test system: SF-539; experiment: Cytotoxicity against human SF539 cells by SRB assay; assay type: functional
[30] = test system: HCT-116; experiment: Cell cycle arrest in human HCT116 cells at 1 uM after 1 hr by propidium iodide staining-based FACS analysis; assay type: functional; in short: as §6
[31] = test system: DU-145; experiment: Resistance ratio of GI50 for human RC0.1 cells to GI50 for human DU145 cells; assay type: functional; in short: as §2
[32] = test system: HCT-116; experiment: Cell cycle arrest in human HCT116 cells at 1 uM incubated for 1 hr followed by compound washout measured up to 1 hr by propidium iodide staining-based FACS analysis; assay type: functional; in short: as §6
[33] = target: T1, DNA topoisomerase 1 (Homo sapiens); experiment: Inhibition of human recombinant topoisomerase 1 using radiolabeled DNA as substrate after 20 mins by SDS-PAGE; in short: as §1

inhibition [5]: Active
SMILES: COc1cc2c3c(n(C)c(=O)c2cc1OC)-c1cc2c(cc1C3=O)OCO2
GI50 [1]: 68000 nM | GI50 [2]: 37000 nM | GI50 [3]: 4200 nM | GI50 [4]: 1300 nM | GI50 [6]: 35000 nM

inhibition [8]: Active | inhibition [9]: Active | inhibition [10]: Active
SMILES: CC[C@@]1(O)C(=O)OCc2c1cc1n(c2=O)Cc2cc3c(CN(C)C)c(O)ccc3nc2-1 [TOPOTECAN]
RatioGI50 [7]: >22.39 | GI50 [11]: > 1000 nM | GI50 [12]: 44.7 nM

SMILES: COc1cccc2c1C(=O)c1c(O)c3c(c(O)c1C2=O)C[C@@](O)(C(=O)CO)C[C@@H]3O[C@H]1C[C@H](N)[C@H](O)[C@H](C)O1 [DOXORUBICIN]
GI50 [13]: 676 nM | GI50 [14]: > 1000 nM

SMILES: CC[C@@]1(O)C(=O)OCc2c1cc1n(c2=O)Cc2cc3ccccc3nc2-1 [CAMPTOTHECIN]
GI50 [15]: 35.5 nM | GI50 [16]: 13 nM | GI50 [17]: > 1000 nM | GI50 [18]: 17.4 nM | GI50 [19]: 18.2 nM | Activity [20]: 40.9%

inhibition [21]: Active | inhibition [8]: Active | inhibition [22]: Active | inhibition [24]: Active | inhibition [9]: Active | inhibition [10]: Active
SMILES: COc1cnc2c(c1)C(=O)c1c-2n(CCCn2ccnc2)c(=O)c2cc([N+](=O)[O-])ccc12.Cl
GI50 [15]: 70.8 nM | GI50 [16]: < 10 nM | GI50 [1]: < 10 nM | GI50 [2]: < 10 nM | RatioGI50 [7]: 19.05 | GI50 [17]: > 1000 nM | GI50 [18]: 21.9 nM | GI50 [23]: 25 nM | GI50 [3]: < 10 nM | GI50 [19]: 45.7 nM | RatioGI50 [25]: 3.24 | GI50 [4]: < 10 nM | GI50 [11]: 417 nM | Activity [26]: Active | Activity [20]: 37.3% | GI50 [13]: 417 nM | Activity [27]: Active | RatioGI50 [28]: 1.02 | GI50 [29]: < 10 nM | Activity [30]: Active | GI50 [14]: 427 nM | GI50 [6]: < 10 nM | RatioGI50 [31]: >21.88 | Activity [32]: Active | GI50 [12]: 21.9 nM

inhibition [33]: Active
SMILES: CN(C)CCCn1c2c(c3ccc([N+](=O)[O-])cc3c1=O)C(=O)c1cccnc1-2
GI50 [16]: 474 nM | GI50 [1]: 1560 nM | GI50 [2]: 1550 nM | GI50 [23]: 3120 nM | GI50 [3]: 3400 nM | GI50 [4]: 1940 nM | GI50 [29]: 3140 nM | GI50 [6]: 486 nM

inhibition [33]: Active
SMILES: COc1cnc2c(c1)C(=O)c1c-2n(CCCN(C)C)c(=O)c2cc([N+](=O)[O-])ccc12
